Activity calls are given as the source filed them. The calls are words filed in the database; no cut-off is given here.
How the values were obtained:
Rattus norvegicus [1] = test: Neurotoxicity in pilocarpine-induced status epilepticus Sprague-Dawley albino rat model assessed as minimal motor impairment at 30 mg/kg, ip after 1 hr by rotarod test; assay type: toxicity, organism-based; design: dose 30 mg/kg, route intraperitoneal; settings: in vivo
Procedure, shortened: (§1)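 Rat pilocarpine status epilepticus model: test carbamate given at 0 or 30 min after the first observed Racine stage 3 motor seizure, which marks SE onset. Neurotoxicity was scored within the same model.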

Mus musculus [2] = test: Anticonvulsant activity in albino CF1 mouse assessed as protection against maximal electroshock-induced seizures at 30 mg/kg, ip after 4 hrs; assay type: functional, organism-based; design: dose 30 mg/kg
Procedure, shortened: (§2)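 Mice dosed ip at 30, 100 or 300 mg/kg, then tested 0.5 h and 4 h after administration in the MES or scMet test. Protection was recorded as animals protected over animals tested. Neurotoxicity was recorded as motor impairment or sedation, as animals affected over animals tested.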

Mus musculus [3] = test: Neurotoxicity in albino CF1 mouse assessed as minimal motor impairment at 100 mg/kg, ip after 0.5 hrs by rotarod test; assay type: toxicity, organism-based; design: dose 100 mg/kg, route intraperitoneal; settings: in vivo; procedure, shortened: as §2
Mus musculus [4] = test: Anticonvulsant activity in albino CF1 mouse assessed as protection against subcutaneous metrazol-induced seizures at 100 mg/kg, ip after 4 hrs; assay type: functional, organism-based; design: dose 100 mg/kg; procedure, shortened: as §2
Rattus norvegicus [5] = test: Anticonvulsant activity in Sprague-Dawley albino rat assessed as protection against pilocarpine-induced status epilepticus at 65 mg/kg, ip; assay type: functional, organism-based; design: dose 65 mg/kg
Procedure, shortened: (§3)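 Pilocarpine status epilepticus model in rats. Number and severity of convulsive seizures were observed behaviourally.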

Rattus norvegicus [6] = test: Neurotoxicity in pilocarpine-induced status epilepticus Sprague-Dawley albino rat model assessed as minimal motor impairment at 30 mg/kg, ip after 2 hrs by rotarod test; assay type: toxicity, organism-based; design: dose 30 mg/kg, route intraperitoneal; settings: in vivo; procedure, shortened: as §1
Mus musculus [7] = test: Anticonvulsant activity in albino CF1 mouse assessed as protection against maximal electroshock-induced seizures at 300 mg/kg, ip after 4 hrs; assay type: functional, organism-based; design: dose 300 mg/kg; procedure, shortened: as §2
Mus musculus [8] = test: Anticonvulsant activity in albino CF1 mouse assessed as protection against subcutaneous metrazol-induced seizures at 300 mg/kg, ip after 4 hrs; assay type: functional, organism-based; design: dose 300 mg/kg; procedure, shortened: as §2
Rattus norvegicus [9] = test: Anticonvulsant activity in Sprague-Dawley albino rat assessed as protection against maximal electroshock-induced seizures at 30 mg/kg, po after 15 mins; assay type: functional, organism-based; design: dose 30 mg/kg
Procedure, shortened: (§4)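 Rats dosed orally. Anti-MES protection was scored as animals protected over animals tested at each time after dosing. Neurotoxicity was scored as motor impairment or sedation, as animals affected over animals tested.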

Mus musculus [10] = test: Neurotoxicity in albino CF1 mouse assessed as minimal motor impairment at 30 mg/kg, ip after 4 hrs by rotarod test; assay type: toxicity, organism-based; design: dose 30 mg/kg, route intraperitoneal; settings: in vivo; procedure, shortened: as §2
Mus musculus [11] = test: Anticonvulsant activity in albino CF1 mouse assessed as protection against subcutaneous metrazol-induced seizures at 30 mg/kg, ip after 4 hrs; assay type: functional, organism-based; design: dose 30 mg/kg; procedure, shortened: as §2
Mus musculus [12] = test: Neurotoxicity in albino CF1 mouse assessed as minimal motor impairment at 300 mg/kg, ip after 4 hrs by rotarod test; assay type: toxicity, organism-based; design: dose 300 mg/kg, route intraperitoneal; settings: in vivo; procedure, shortened: as §2
Rattus norvegicus [13] = test: Anticonvulsant activity in Sprague-Dawley albino rat assessed as protection against maximal electroshock-induced seizures at 30 mg/kg, po after 2 hrs; assay type: functional, organism-based; design: dose 30 mg/kg; procedure, shortened: as §4
Rattus norvegicus [14] = test: Neurotoxicity in pilocarpine-induced status epilepticus Sprague-Dawley albino rat model assessed as minimal motor impairment at 100 mg/kg, ip after 0.5 hrs by rotarod test; assay type: toxicity, organism-based; design: dose 100 mg/kg, route intraperitoneal; settings: in vivo
Rattus norvegicus [15] = test: Neurotoxicity in pilocarpine-induced status epilepticus Sprague-Dawley albino rat model assessed as minimal motor impairment at 30 mg/kg, ip after 0.25 hr by rotarod test; assay type: toxicity, organism-based; design: dose 30 mg/kg, route intraperitoneal; settings: in vivo; procedure, shortened: as §1
Mus musculus [16] = test: Anticonvulsant activity in albino CF1 mouse assessed as protection against maximal electroshock-induced seizures at 300 mg/kg, ip after 0.5 hrs; assay type: functional, organism-based; design: dose 300 mg/kg; procedure, shortened: as §2
Rattus norvegicus [17] = test: Neurotoxicity in Sprague-Dawley albino rat assessed as minimal motor impairment at 30 mg/kg, po by rotarod test; assay type: toxicity, organism-based; design: dose 30 mg/kg, route oral; settings: in vivo; procedure, shortened: as §4
Mus musculus [18] = test: Anticonvulsant activity in albino CF1 mouse assessed as protection against subcutaneous metrazol-induced seizures at 300 mg/kg, ip after 0.5 hrs; assay type: functional, organism-based; design: dose 300 mg/kg; procedure, shortened: as §2
Rattus norvegicus [19] = test: Neurotoxicity in pilocarpine-induced status epilepticus Sprague-Dawley albino rat model assessed as minimal motor impairment at 300 mg/kg, ip after 4 hrs by rotarod test; assay type: toxicity, organism-based; design: dose 300 mg/kg, route intraperitoneal; settings: in vivo; procedure, shortened: as §1
Rattus norvegicus [20] = test: Neurotoxicity in pilocarpine-induced status epilepticus Sprague-Dawley albino rat model assessed as minimal motor impairment at 100 mg/kg, ip after 1 hr by rotarod test; assay type: toxicity, organism-based; design: dose 100 mg/kg, route intraperitoneal; settings: in vivo
Mus musculus [21] = test: Neurotoxicity in albino CF1 mouse assessed as minimal motor impairment at 30 mg/kg, ip after 0.5 hrs by rotarod test; assay type: toxicity, organism-based; design: dose 30 mg/kg, route intraperitoneal; settings: in vivo; procedure, shortened: as §2
Mus musculus [22] = test: Neurotoxicity in albino CF1 mouse assessed as minimal motor impairment at 100 mg/kg, ip after 4 hrs by rotarod test; assay type: toxicity, organism-based; design: dose 100 mg/kg, route intraperitoneal; settings: in vivo; procedure, shortened: as §2
Rattus norvegicus [23] = test: Neurotoxicity in pilocarpine-induced status epilepticus Sprague-Dawley albino rat model assessed as minimal motor impairment at 100 mg/kg, ip after 0.25 hr by rotarod test; assay type: toxicity, organism-based; design: dose 100 mg/kg, route intraperitoneal; settings: in vivo
Mus musculus [24] = test: Anticonvulsant activity in albino CF1 mouse assessed as protection against subcutaneous metrazol-induced seizures at 30 mg/kg, ip after 0.5 hrs; assay type: functional, organism-based; design: dose 30 mg/kg; procedure, shortened: as §2
Rattus norvegicus [25] = test: Neurotoxicity in pilocarpine-induced status epilepticus Sprague-Dawley albino rat model assessed as minimal motor impairment at 65 mg/kg, ip after 0.5 hrs by rotarod test; assay type: toxicity, organism-based; design: dose 65 mg/kg, route intraperitoneal; settings: in vivo; procedure, shortened: as §1
Rattus norvegicus [26] = test: Neurotoxicity in pilocarpine-induced status epilepticus Sprague-Dawley albino rat model assessed as minimal motor impairment at 300 mg/kg, ip after 2 hrs by rotarod test; assay type: toxicity, organism-based; design: dose 300 mg/kg, route intraperitoneal; settings: in vivo; procedure, shortened: as §1
Rattus norvegicus [27] = test: Neurotoxicity in pilocarpine-induced status epilepticus Sprague-Dawley albino rat model assessed as minimal motor impairment at 300 mg/kg, ip after 0.5 hrs by rotarod test; assay type: toxicity, organism-based; design: dose 300 mg/kg, route intraperitoneal; settings: in vivo; procedure, shortened: as §1
Rattus norvegicus [28] = test: Anticonvulsant activity in Sprague-Dawley albino rat assessed as protection against maximal electroshock-induced seizures at 30 mg/kg, po after 4 hrs; assay type: functional, organism-based; design: dose 30 mg/kg; procedure, shortened: as §4
Rattus norvegicus [29] = test: Neurotoxicity in pilocarpine-induced status epilepticus Sprague-Dawley albino rat model assessed as minimal motor impairment at 100 mg/kg, ip after 4 hrs by rotarod test; assay type: toxicity, organism-based; design: dose 100 mg/kg, route intraperitoneal; settings: in vivo
Mus musculus [30] = test: Anticonvulsant activity in albino CF1 mouse assessed as protection against maximal electroshock-induced seizures at 100 mg/kg, ip after 4 hrs; assay type: functional, organism-based; design: dose 100 mg/kg; procedure, shortened: as §2
Rattus norvegicus [31] = test: Neurotoxicity in pilocarpine-induced status epilepticus Sprague-Dawley albino rat model assessed as minimal motor impairment at 30 mg/kg, ip after 0.5 hrs by rotarod test; assay type: toxicity, organism-based; design: dose 30 mg/kg, route intraperitoneal; settings: in vivo; procedure, shortened: as §1
Mus musculus [32] = test: Anticonvulsant activity in albino CF1 mouse assessed as protection against maximal electroshock-induced seizures at 30 mg/kg, ip after 0.5 hrs; assay type: functional, organism-based; design: dose 30 mg/kg; procedure, shortened: as §2
Mus musculus [33] = test: Anticonvulsant activity in albino CF1 mouse assessed as protection against maximal electroshock-induced seizures at 100 mg/kg, ip after 0.5 hrs; assay type: functional, organism-based; design: dose 100 mg/kg; procedure, shortened: as §2
Mus musculus [34] = test: Anticonvulsant activity in albino CF1 mouse assessed as protection against subcutaneous metrazol-induced seizures at 100 mg/kg, ip after 0.5 hrs; assay type: functional, organism-based; design: dose 100 mg/kg; procedure, shortened: as §2
Rattus norvegicus [35] = test: Neurotoxicity in pilocarpine-induced status epilepticus Sprague-Dawley albino rat model assessed as minimal motor impairment at 300 mg/kg, ip after 0.25 hr by rotarod test; assay type: toxicity, organism-based; design: dose 300 mg/kg, route intraperitoneal; settings: in vivo; procedure, shortened: as §1
Mus musculus [36] = test: Neurotoxicity in albino CF1 mouse assessed as minimal motor impairment at 300 mg/kg, ip after 0.5 hrs by rotarod test; assay type: toxicity, organism-based; design: dose 300 mg/kg, route intraperitoneal; settings: in vivo; procedure, shortened: as §2
Rattus norvegicus [37] = test: Neurotoxicity in pilocarpine-induced status epilepticus Sprague-Dawley albino rat model assessed as minimal motor impairment at 30 mg/kg, ip after 4 hrs by rotarod test; assay type: toxicity, organism-based; design: dose 30 mg/kg, route intraperitoneal; settings: in vivo; procedure, shortened: as §1
Rattus norvegicus [38] = test: Anticonvulsant activity in ip dosed Sprague-Dawley albino rat assessed as protection against pilocarpine-induced status epilepticus after 0.5 hrs; assay type: functional; procedure, shortened: as §3
Rattus norvegicus [39] = test: Neurotoxicity in pilocarpine-induced status epilepticus Sprague-Dawley albino rat model assessed as minimal motor impairment at 100 mg/kg, ip after 2 hrs by rotarod test; assay type: toxicity, organism-based; design: dose 100 mg/kg, route intraperitoneal; settings: in vivo
Rattus norvegicus [40] = test: Neurotoxicity in pilocarpine-induced status epilepticus Sprague-Dawley albino rat model assessed as minimal motor impairment at 300 mg/kg, ip after 1 hr by rotarod test; assay type: toxicity, organism-based; design: dose 300 mg/kg, route intraperitoneal; settings: in vivo; procedure, shortened: as §1

## CCCC(COC(N)=O)C(C)C (racemic)
Rattus norvegicus [1]
  Activity: Non-toxic
Mus musculus [2]
  Activity: inactive
Mus musculus [3]
  Activity: Non-toxic
Mus musculus [4]
  Activity: inactive
Rattus norvegicus [5]
  Activity: Active
Rattus norvegicus [6]
  Activity: Non-toxic
Mus musculus [7]
  Activity: inactive
Mus musculus [8]
  Activity: inactive
Rattus norvegicus [9]
  Activity: inactive
Mus musculus [10]
  Activity: Non-toxic
Mus musculus [11]
  Activity: inactive
Mus musculus [12]
  Activity: Non-toxic
Rattus norvegicus [13]
  Activity: inactive
Rattus norvegicus [14]
  Activity: Toxic
Rattus norvegicus [15]
  Activity: Non-toxic
Mus musculus [16]
  Activity: Active
Rattus norvegicus [17]
  Activity: Non-toxic
Mus musculus [18]
  Activity: Active
Rattus norvegicus [19]
  Activity: Toxic
Rattus norvegicus [20]
  Activity: Toxic
Mus musculus [21]
  Activity: Non-toxic
Mus musculus [22]
  Activity: Non-toxic
Rattus norvegicus [23]
  Activity: Toxic
Mus musculus [24]
  Activity: inactive
Rattus norvegicus [25]
  Activity: Non-toxic
Rattus norvegicus [26]
  Activity: Toxic
Rattus norvegicus [27]
  Activity: Toxic
Rattus norvegicus [28]
  Activity: inactive
Rattus norvegicus [29]
  Activity: Non-toxic
Mus musculus [30]
  Activity: inactive
Rattus norvegicus [31]
  Activity: Non-toxic
Mus musculus [32]
  Activity: inactive
Mus musculus [33]
  Activity: Active
Mus musculus [34]
  Activity: inactive
Rattus norvegicus [35]
  Activity: Toxic
Mus musculus [36]
  Activity: Toxic
Rattus norvegicus [37]
  Activity: Non-toxic
Rattus norvegicus [38]
  ED50: 107 mg/kg
  ED97: 151 mg/kg
Rattus norvegicus [39]
  Activity: Non-toxic
Rattus norvegicus [40]
  Activity: Toxic
